This sample holds only a part of the variants without activity.

The chains are these.
B1: tRNA (parent)
chain: CUCUCGGUAGCCAAGUUGGUUUAAGGCGCAAGACUUUAAUUUAUCACUACGAAAUCUUGAGAUCGGGCGUUCGACUCGCCCCCGGGAGAUUUUUUCCUCGAGCAA

The variants in the data set derive from B1. The data set can be described thus: nonsense suppression (GFP-seq) (ratio to wild type); higher = more function; SUP4oc tRNA, yeast GFP reporter sort-seq. In a few lines: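 Yeast were grown in raffinose/galactose medium with 80 mg/L adenine, each strain bearing a genome-integrated ochre-suppressor tRNA variant from a ~3% random-mutation library, a galactose-driven GFP ochre reporter, and RFP. After sorting into GFP/RFP bins, every bin was sequenced on an Illumina platform at phred ≥30. The GFPSEQ value, a measure of nonsense suppression, is the weighted bin median GFP/RFP relative to the unmutated parent tRNA, using each variant's estimated cell share per bin as the weight. Only variants with ≥100 reads and ≥30 cells were included.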
In the case of C5U U76A C79A, the nonsense suppression is at most 0.026.
Regarding G6C C34G A54U, the nonsense suppression is at most 0.026.
To G6U U63C belongs at most 0.026; to G7A A23C C56G, at most 0.026; to U8G A60G, at most 0.026.
On to C5U U55C G88A, for which the nonsense suppression was at most 0.026.
Turning to G6U U70C, the nonsense suppression is at most 0.026.
Under U8A U16G stands 0.0647.
For the variant U8A A14G, the nonsense suppression turned out to be 0.18.
G6C U20A: the nonsense suppression was at most 0.026.
As to G6C U20G, the nonsense suppression was at most 0.026.
Regarding C5A U55C A89G, the nonsense suppression was at most 0.026.
With C5G G6A A33U U35G U70C, the nonsense suppression was at most 0.026.
To C5G G25C G69C C80A belongs at most 0.026; to C5U G28C A30G A33U, at most 0.026.
To C5G U57G U71G belongs at most 0.026.
C5U G69A: the nonsense suppression was at most 0.026.
On to C5G C12G U16C G32A, for which the nonsense suppression was at most 0.026.
Consider G6U C11U A13U, for which the nonsense suppression is at most 0.026.
G6U U57A: the nonsense suppression is at most 0.026.
Take C5G G10C U57C: the nonsense suppression is at most 0.026.
U8G A13G G61C C68G C82G: the nonsense suppression is at most 0.026.
On to C5A U8C, for which the nonsense suppression was at most 0.026.
Under C5A U8A stands at most 0.026; under A9C A31G C68G G86A, at most 0.026; under G7A U16G G26C U71G, at most 0.026.
Under G7U A13G U17A stands at most 0.026; under U8A A54U U76C A87C, at most 0.026; under U8A G26C A31U U55A U71A, at most 0.026.
Under G7C A9U stands 0.0428; under G7U C56U, at most 0.026.
With A9C U22A, the nonsense suppression stood at 0.709.
To A9C U22G belongs 0.878.
With G7C U57A, the nonsense suppression was at most 0.026.
For U8A A60C G73U A87C, the nonsense suppression is at most 0.026.
As for C5U C68U, the nonsense suppression is at most 0.026.
With A9C, the nonsense suppression was 1.05.
A9G: the nonsense suppression was 0.45.
For U8G G26A C56U C64G G66U G78U A89U, the nonsense suppression was at most 0.026.
G6A C81U: the nonsense suppression amounted to 0.0651.
As for C5G A33G G65A G66C, the nonsense suppression is at most 0.026.
As for G6A A24G C27A C29G, the nonsense suppression was at most 0.026.
Regarding G7U G32A A33C C83A A89G, the nonsense suppression was at most 0.026.
On to U8G A13C G28C C64U U70A C72U G84U, for which the nonsense suppression was at most 0.026.
As for G6U U17C G28U U55C G69U G88U, the nonsense suppression is at most 0.026.
Regarding C5G U20G C75G G88U, the nonsense suppression is at most 0.026.
With G6A A13G, the nonsense suppression is at most 0.026.
In the case of G6A A13U, the nonsense suppression stood at 0.0458.
To A9C G61C G73C belongs at most 0.026; to C5U U17C, 0.0495; to A9C A60U, 0.575.
Take A9C A60C: the nonsense suppression stood at 0.0924.
As to U8G A9U C11A G26U, the nonsense suppression is at most 0.026.
Regarding G7U U8C, the nonsense suppression was at most 0.026.
As for G7U G65A U76A, the nonsense suppression was at most 0.026.
Under G6U U17G C83A stands 1.15; under C5G A60C C64A, at most 0.026; under C5U, 0.096.
Turning to G6U G7C A33U, the nonsense suppression was at most 0.026.
Take U8C U70G A74C G84C: the nonsense suppression came to 0.0541.
Under G7A G86U stands at most 0.026; under C5U G19C U35A A89G, at most 0.026; under G6A U63G C81U, at most 0.026.
Under U8A G25C U70A stands at most 0.026; under G7C U55C, 0.0823.
A9C A13G: the nonsense suppression was 0.0462.
For the variant A9C A13C, the nonsense suppression came out at 1.15.
Under U8G U57C stands at most 0.026.
On to A9C C11A C75A, for which the nonsense suppression is at most 0.026.
For C5U C79U, the nonsense suppression stood at 0.0439.
As for G7C G10A C68G, the nonsense suppression was at most 0.026.
Under A9C G18A A31C A54C A62U G69C G88C stands at most 0.026.
Under C5G G7U C11G stands at most 0.026; under C5U G84A, 1.15; under A9C C29U, 0.751.
To U8C A14C C34U belongs at most 0.026.
Consider G7A G61A, for which the nonsense suppression is at most 0.026.
Under C5G G84U stands 0.475.
To C5U U21A belongs at most 0.026; to G6A U8G, at most 0.026.
On to U8C A31C A54U G85A G88A, for which the nonsense suppression is at most 0.026.
As to U8A G61A C72G C81G, the nonsense suppression is at most 0.026.
To C5U A62C G65C U70G U71A belongs at most 0.026.
Take A9C U21A A31G U71C: the nonsense suppression is at most 0.026.
On to U8G C27U, for which the nonsense suppression is at most 0.026.
For the variant G6C C12G C72G C75U G85C, the nonsense suppression is at most 0.026.
Regarding C5G A13G G78U, the nonsense suppression is at most 0.026.
To G6C A9U G65U G85C belongs at most 0.026.
With U8C U35G U71A, the nonsense suppression is at most 0.026.
To C5G G25C G69C belongs at most 0.026; to G7A U17C A24G G32U U71C A87U, at most 0.026; to C5G U76G, at most 0.026.
As to G7C C29G, the nonsense suppression was at most 0.026.
To G7U C11U C56G belongs at most 0.026; to C5A U16G G88U, at most 0.026; to C5G U16A U22C U57C C72U A87C, at most 0.026.
Under G7U A9C U16C U57C stands at most 0.026; under G6C A14G A60C G65U C79G G86C, at most 0.026; under U8A G32A, at most 0.026.
Under A9C C12U stands 0.186.
With C5U C83G, the nonsense suppression is at most 0.026.
Under G6A A24G stands 0.0293.
Turning to G6A A24U, the nonsense suppression amounted to 0.0308.
Under U8A A30G A33G stands at most 0.026; under U8C G65A C72U, at most 0.026.
To C5G C12G belongs 0.174; to A9C A23G, 0.0661.
As for C5A U63A G66C, the nonsense suppression was at most 0.026.
With U8A A23G C80G G84C, the nonsense suppression was at most 0.026.
G6A C79U G88C: the nonsense suppression is at most 0.026.
As to U8C A24U U71C, the nonsense suppression was at most 0.026.
In the case of G7A A13U U58G G86C, the nonsense suppression is at most 0.026.
Consider U8C A9U A54U, for which the nonsense suppression was at most 0.026.
As for G7A G25U, the nonsense suppression was at most 0.026.
For G7U U21A G78A C79A, the nonsense suppression was at most 0.026.
As for A9C A30U, the nonsense suppression is 0.0886.
With A9C A30G, the nonsense suppression was found to be 0.171.
Under G6A G28C stands 0.0666; under C5U U8C G65A, at most 0.026.
For the variant G6C U35G, the nonsense suppression was at most 0.026.
With A9C A31G, the nonsense suppression came out at 0.857.
Under G7U U55C C68U A89C stands at most 0.026; under U8C A54C, 0.0833.
For C5U U8A A9C G10C C12U G25U A31G, the nonsense suppression was at most 0.026.
With C5U C75A, the nonsense suppression came to 0.209.
For C5U C75U, the nonsense suppression came out at 0.0347.
Regarding A9C U58G G61U, the nonsense suppression was at most 0.026.
Regarding C5A U76C G86C, the nonsense suppression was at most 0.026.
For C5U U55G C68A A74U, the nonsense suppression was at most 0.026.
As to C5U C80G, the nonsense suppression is at most 0.026.
For C5G G59A A62C, the nonsense suppression is at most 0.026.
To G7A U20C C82A G86A G88A A89C belongs at most 0.026; to C5U C11A U21G A87U, at most 0.026; to G7A U76C G88U, at most 0.026.
To G6A C29G A62C C75G belongs at most 0.026; to G7U A9U A31U, at most 0.026; to G7A U35G G59A, at most 0.026.
For A9C C12U A23C A87U, the nonsense suppression is at most 0.026.
G7U A54C: the nonsense suppression was found to be 0.0394.
Take G7U U58G C80G: the nonsense suppression is at most 0.026.
Under G7C U76C stands at most 0.026.
Under C5U A23G stands 0.0405; under C5U G7U G25A, at most 0.026; under U8C C12A C68A C72U, at most 0.026.
Turning to C5G U55C G69C G86U, the nonsense suppression was at most 0.026.
On to C5U A23G G26C G78A, for which the nonsense suppression is at most 0.026.
Turning to U8A A14U U20A A74C, the nonsense suppression was at most 0.026.
In the case of C5U G85U, the nonsense suppression was determined as 0.0303.
For the variant C5U G85A, the nonsense suppression was determined as 0.08.
Turning to U8C U21G, the nonsense suppression was 0.0903.
Consider U8C U21A, for which the nonsense suppression is at most 0.026.
G7U G32A A60C A74G: the nonsense suppression was at most 0.026.
Consider U8A U55G C81G, for which the nonsense suppression was at most 0.026.
On to A9C U20A, for which the nonsense suppression is 0.183.
With A9C C75A, the nonsense suppression was determined as 0.938.
As for C5G C12A G59U, the nonsense suppression is at most 0.026.
Under G7C C12A U71G U76C G88A stands at most 0.026; under G7A G10U U20A U35G U57G U63C, at most 0.026.
Take U8A A24C C79G: the nonsense suppression was at most 0.026.
Regarding C5A U58A G78C, the nonsense suppression was at most 0.026.
To C5U G66U G78A belongs at most 0.026.
Under G6A G25C A33G stands at most 0.026; under C5U U20C, at most 0.026; under U8G C29G G84A, at most 0.026.
To G6U U16G G59A G78A belongs at most 0.026.
For the variant G7C G73U, the nonsense suppression was at most 0.026.
Turning to G7U C82A, the nonsense suppression is 1.02.

Values taken from the RNAGym collection of RNA variant scans (doi:10.1101/gad.245936.114).
